Experimental data taken from publication PMC12120116 (Scientific Reports, 2025).
pIC50: −log10 of the molar value. Values joined by “and” are separate entries in the source; they are usually repeats but may differ in a detail not shown here. Equal values may be shown once. “Also recorded” adds a separate entry of the source.

Key:
Acute toxicity assay = type: in vivo, Artemia franciscana; conditions: Artemia franciscana, in vivo, pH 8.5
[1] = test system: Artemia franciscana larvae; test: Acute toxicity assay; type: in vivo; conditions: for Mortality %: corrected, mean ± SEM; for LC1 (20% of the LC10): 20% of the LC10 at 24 h, sublethal concentration used for metabolomics; for LC10 (lethal concentration 10%): probit regression
[2] = test system: Artemia franciscana larvae; test: Teratogenic effect; type: in vivo; conditions: for Body length: mean ± SEM
Summary of the method: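 Larvae came from cysts hatched 24 h in aerated ASW (pH ≅ 8.5, 28 °C). Thirty larvae were incubated in 1 mL of test-compound dilution (from DMSO stock, 0.17% DMSO, sonicated) at 25–26.5 °C for 24 h and 48 h. Ten larvae per tube had eye-to-tail length measured from images. A linear mixed-effects model (experiment as random effect) compared each treatment with time-matched ASW + 0.17% DMSO vehicle, with Dunnett adjustment.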

A. franciscana larvae [3] = test: Untargeted LC-MS/MS metabolomics of larvae at sublethal concentrations; type: in vivo, Artemia franciscana
A. franciscana larvae [4] = test: ChemRICH chemical similarity enrichment analysis of deregulated metabolites; type: in vivo, Artemia franciscana
A. franciscana larvae [5] = test: Pathway enrichment analysis; type: in vivo, Artemia franciscana; conditions: sublethal concentrations (LC10 at 48 h)
MCF-7 cell line = conditions: cited from earlier work
[6] = rodent models; cited from earlier work
rodent models = conditions: cited from earlier work
A. salina = conditions: 2500 mg/L (15 mM); ref 10 (Lestari et al. 2017); cited from earlier work
[7] = LC1 and LC10, 24 and 48 h, vs vehicle control

With CCCC(CCC)C(=O)Nc1ccccc1O [HO-AAVPA, N-(2-hydroxyphenyl)-2-propylpentanamide] the LC50 at 24 h (Acute toxicity assay) was 450 µM and 106 µg/mL, the LC50 at 48 h (Acute toxicity assay) was 320 µM and 75.8 µg/mL and the Mortality % ([1]; 0.18 mM (42.36 mg/L), 24 h) was 1.03 ± 1.15%. The Mortality % ([1]; 0.18 mM (42.36 mg/L), 48 h) was 16.96 ± 6.69%, the Mortality % ([1]; 0.32 mM (75.31 mg/L), 24 h) was 10.41 ± 5.92% and the Mortality % ([1]; 0.32 mM (75.31 mg/L), 48 h) was 30.34 ± 15.25%. The Mortality % ([1]; 0.56 mM (131.78 mg/L), 24 h) was 60.16 ± 18.53 %, the Mortality % ([1]; 0.56 mM (131.78 mg/L), 48 h) was 77.3 ± 13.49 % and the Mortality % ([1]; 1.00 mM (235.33 mg/L), 24 h) was 97.81 ± 1.1 %. The Mortality % ([1]; 1.00 mM (235.33 mg/L), 48 h) was 100 ± 0 %, the “LC1 (20% of the LC10)” value [1] was 0.04 mM and the “LC10 (lethal concentration 10%)” value ([1]; 48 h) was 0.13 mM and 29.49 mg/L. For the same compound, the “Toxicity compared to VPA” value ([1]; acute toxicity, 24 and 48 h) was “high toxicity; also recorded: higher toxic effects”, the Body length ([2]; 0.10 mM (23.53 mg/L), 24 h) was 0.79 ± 0.011 and the Body length ([2]; 0.10 mM (23.53 mg/L), 48 h) was 0.82 ± 0.014. For the same compound, the Body length ([2]; 0.18 mM (42.36 mg/L), 24 h) was 0.77 ± 0.007, the Body length ([2]; 0.18 mM (42.36 mg/L), 48 h) was 0.78 ± 0.015 and the Body length ([2]; 0.32 mM (75.31 mg/L), 24 h) was 0.76 ± 0.01. For the same compound, the Body length ([2]; 0.32 mM (75.31 mg/L), 48 h) was 0.83 ± 0.011, the Body length ([2]; 0.56 mM (131.78 mg/L), 24 h) was 0.7 ± 0.014 and the Body length ([2]; 0.56 mM (131.78 mg/L), 48 h) was 0.69 ± 0.022. For the same compound, the Body length ([2]; 1.00 mM (235.33 mg/L), 24 h) was 0.66 ± 0.018, the Body length ([2]; 1.00 mM (235.33 mg/L), 48 h) was 0.58 ± 0.018 and the “Teratogenicity compared to VPA” value ([2]; larvae length as morphological indicator) was “lower teratogenicity; also recorded: lower teratogenic”. The “Abundance of L-glutamine, L-asparagine, dihydrothymine and dihydrouracil” value (A. franciscana larvae [3]; [7]) was “did not produce any significant impact”, the “Abundance of L-serine and isobutyryl-L-carnitine” value (A. franciscana larvae [3]; [7]) was “did not produce any significant impact” and the “Oxysterols (3beta,7alpha-dihydroxy-5-cholestenoate, 3b-hydroxy-5-cholenoic acid, 7-ketodeoxycholic acid, 4alpha-carboxy-5alpha-cholesta-8-en-3beta-ol)” value (A. franciscana larvae [3]; LC10) was “increased”. The “Abundance of some triacylglycerides (TG)” value (A. franciscana larvae [3]; both concentrations, only at 24 h) was “downregulated”, the “Abundance of 7E,9E,11-Dodecatrienyl acetate” value (A. franciscana larvae [3]; most notable change, vs vehicle control) was “downregulation” and the “Abundance of mintsulfide, 3beta,7alpha-Dihydroxy-5-cholestenoate and 4alpha-Carboxy-5alpha-cholesta-8-en-3beta-ol” value (A. franciscana larvae [3]; vs vehicle control) was “raised the abundance”. For the same compound, the “Triacylglycerides cluster, abundance of metabolites” value (A. franciscana larvae [4]; LC1, 24 h) was “decreased”, the “Triacylglycerides cluster, abundance of metabolites” value (A. franciscana larvae [4]; LC10, 24 h) was “increased” and the “Glycerophosphocholines and glycerophosphoethanolamines clusters” value (A. franciscana larvae [4]; both concentrations, 48 h) was “mixed changes”. For the same compound, the Malonyl carnitine (A. franciscana larvae [4]; fatty acid esters, LC1 and LC10, 24 and 48 h) was “most sustained alterations”, the “Major deregulated / most impacted metabolic pathways” value (A. franciscana larvae [5]) was “sphingolipid and glycerophospholipid metabolism; also recorded: glycerophospholipid and sphingolipid metabolism” and the pIC50 (MCF-7 cell line) was 3.32. The “Bioavailability compared to VPA” value [6] was “higher bioavailability” and the “Toxicity compared to VPA” value (rodent models) was “lower toxicity”.

In the case of CCCC(CCC)C(=O)O [VPA, valproic acid], the LC50 (Acute toxicity assay) was > 1000 µg/mL, the LC50 at 24 h (Acute toxicity assay) was 41.1 mM and the LC50 at 48 h (Acute toxicity assay) was 18.7 mM. It also gave a Mortality % ([1]; 3 mM (499 mg/L), 24 h) of 1.19 ± 3.15%, a Mortality % ([1]; 3 mM (499 mg/L), 48 h) of 7.06 ± 3.61% and a Mortality % ([1]; 5.4 mM (897 mg/L), 24 h) of 1.83 ± 3.66%. The Mortality % ([1]; 5.4 mM (897 mg/L), 48 h) was 4.98 ± 4.86%, the Mortality % ([1]; 9.6 mM (1595 mg/L), 24 h) was 10.08 ± 8.85% and the Mortality % ([1]; 9.6 mM (1595 mg/L), 48 h) was 26.43 ± 8.52%. The Mortality % ([1]; 16.8 mM (2792 mg/L), 24 h) was 11.11 ± 11.85%, the Mortality % ([1]; 16.8 mM (2792 mg/L), 48 h) was 29.41 ± 11.96% and the Mortality % ([1]; 30 mM (4986 mg/L), 24 h) was 35.05 ± 12.82%. The Mortality % ([1]; 30 mM (4986 mg/L), 48 h) was 62.42 ± 14.69 %, the Mortality % ([1]; 54 mM (8974 mg/L), 24 h) was 37.32 ± 15.84 % and the Mortality % ([1]; 54 mM (8974 mg/L), 48 h) was 82.22 ± 9.04 %. For the same compound, the Mortality % ([1]; 96 mM (15,954 mg/L), 24 h) was 70.18 ± 14.77 %, the Mortality % ([1]; 96 mM (15,954 mg/L), 48 h) was 96.35 ± 2.13 % and the Mortality % ([1]; 168 mM (27,920 mg/L), 24 h) was 98.85 ± 1.15 %. The Mortality % ([1]; 168 mM (27,920 mg/L), 48 h) was 100 ± 0 %, the “LC1 (20% of the LC10)” value [1] was 1.79 mM and the “Concentration at which 100% lethality was achieved” value ([1]; 48 h) was “above 96 mM”. The “LC10 (lethal concentration 10%)” value ([1]; 48 h) was 4.71 mM and 783.1 mg/L, the Body length ([2]; 3 mM (499 mg/L), 24 h) was 0.78 ± 0.008 and the Body length ([2]; 3 mM (499 mg/L), 48 h) was 0.8 ± 0.01. The Body length ([2]; 5.4 mM (897 mg/L), 24 h) was 0.74 ± 0.012, the Body length ([2]; 5.4 mM (897 mg/L), 48 h) was 0.77 ± 0.012 and the Body length ([2]; 9.6 mM (1595 mg/L), 24 h) was 0.69 ± 0.011. For the same compound, the Body length ([2]; 9.6 mM (1595 mg/L), 48 h) was 0.68 ± 0.021, the Body length ([2]; 16.8 mM (2792 mg/L), 24 h) was 0.67 ± 0.009 and the Body length ([2]; 16.8 mM (2792 mg/L), 48 h) was 0.66 ± 0.017. The Body length ([2]; 30 mM (4986 mg/L), 24 h) was 0.67 ± 0.008, the Body length ([2]; 30 mM (4986 mg/L), 48 h) was 0.64 ± 0.013 and the Body length ([2]; 54 mM (8974 mg/L), 24 h) was 0.61 ± 0.015. For the same compound, the Body length ([2]; 54 mM (8974 mg/L), 48 h) was 0.57 ± 0.017, the Body length ([2]; 96 mM (15,954 mg/L), 24 h) was 0.56 ± 0.011 and the Body length ([2]; 96 mM (15,954 mg/L), 48 h) was 0.54 ± 0.01. The Body length ([2]; 168 mM (27,920 mg/L), 24 h) was 0.52 ± 0.014, the Body length ([2]; 168 mM (27,920 mg/L), 48 h) was 0.5 ± 0.011 and the “Ceramide and glycerophosphoinositol clusters, abundance of metabolites” value (A. franciscana larvae [4]; LC10, sustained up to 48 h) was “downregulates”. The “Lipid abundance (glycerophospholipid subclasses, linoleic acid and derivatives)” value (A. franciscana larvae [4]; especially LC1, 48 h) was “increases”, the “C2-C6 acylcarnitines (fatty acid esters cluster)” value (A. franciscana larvae [4]; lowest concentration (LC1)) was “positively impacts” and the “Abundance of amino acids and their derivatives” value (A. franciscana larvae [4]; most metabolites of the cluster) was “upward trend”. The “Major deregulated / most impacted metabolic pathways” value (A. franciscana larvae [5]) was “alanine, aspartate, and glutamate metabolism” and the Lethality (A. salina) was 100%.
